# Source: ChEMBL document CHEMBL1240500, “Peptidyl alpha-ketoamides with nucleobases, methylpiperazine, and dimethylaminoalkyl substituents as calpain inhibitors” (J Med Chem, 2010)
# Test system: not listed separately
# Test: Drug level in C57BL/6 mouse heart at 24 mg/kg, sc after 1 hr by HPLC analysis
# Assay type: ADME, organism-based
# Set-up: dose 24 mg/kg, route subcutaneous
# Settings: read-out: Drug uptake
# Outline: (§1)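 7-week-old female C57BL/6 mice got 24 mg/kg subcutaneously (N = 2) or intravenously (N = 3). They were perfused with buffered saline at 37 °C and killed at 1 h. Tissues were homogenized 5% w/v in water with internal standard. LC-MS/MS used ESI+ MRM and a Zorbax Extend C18 column. Concentration came from the analyte/internal-standard area ratio against calibration standards made in undosed control tissue (0.10–1.00 µM). Errors came from repeat injections.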
row,Compound,concentration at 1 h
1,CCC(NC(=O)[C@H](CC(C)C)NC(=O)OCc1ccccc1)C(=O)C(=O)NCCCN1CCOCC1 (some centres undefined),541 ng/g

# Test system: not listed separately
# Test: Drug level in C57BL/6 mouse spleen at 24 mg/kg, iv after 1 hr by HPLC analysis
# Assay type: ADME, organism-based
# Set-up: dose 24 mg/kg, route intravenous
# Settings: read-out: Drug uptake
# Outline: as §1
row,Compound,concentration at 1 h
1,CCC(NC(=O)[C@H](CC(C)C)NC(=O)OCc1ccccc1)C(=O)C(=O)NCCCN1CCOCC1 (some centres undefined),1320 ng/g

# Test system: not listed separately
# Test: Drug level in C57BL/6 mouse brain at 24 mg/kg, sc after 2 hrs by HPLC analysis
# Assay type: ADME, organism-based
# Set-up: dose 24 mg/kg, route subcutaneous
# Settings: read-out: Drug uptake
# Outline: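 7-week-old female C57BL/6 mice (N = 3 per time point) got 24 mg/kg subcutaneously, were perfused with buffered saline at 37 °C, and were killed at 1, 2, 4 or 8 h. Brain was homogenized 5% w/v in water with internal standard spiked in. LC-MS/MS used ESI+ MRM and a Symmetry Shield C18 column. Quantitation was by peak-area ratio against plasma calibration standards.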
row,Compound,concentration at 2 h
1,CCC(NC(=O)[C@H](CC(C)C)NC(=O)OCc1ccccc1)C(=O)C(=O)NCCCN1CCN(C)CC1 (some centres undefined),1140 ng/g

# Test system: not listed separately
# Test: Drug level in C57BL/6 mouse liver at 24 mg/kg, sc after 1 hr by HPLC analysis
# Assay type: ADME, organism-based
# Set-up: dose 24 mg/kg, route subcutaneous
# Settings: read-out: Drug uptake
# Outline: as §1
row,Compound,concentration at 1 h
1,CCC(NC(=O)[C@H](CC(C)C)NC(=O)OCc1ccccc1)C(=O)C(=O)NCCCN1CCOCC1 (some centres undefined),1550 ng/g

# Test system: not listed separately
# Test: Drug level in C57BL/6 mouse liver at 24 mg/kg, iv after 1 hr by HPLC analysis
# Assay type: ADME, organism-based
# Set-up: dose 24 mg/kg, route intravenous
# Settings: read-out: Drug uptake
# Outline: as §1
row,Compound,concentration at 1 h
1,CCC(NC(=O)[C@H](CC(C)C)NC(=O)OCc1ccccc1)C(=O)C(=O)NCCCN1CCOCC1 (some centres undefined),943 ng/g

# Test system: not listed separately
# Test: Drug level in C57BL/6 mouse spleen at 24 mg/kg, sc after 1 hr by HPLC analysis
# Assay type: ADME, organism-based
# Set-up: dose 24 mg/kg, route subcutaneous
# Settings: read-out: Drug uptake
# Outline: as §1
row,Compound,concentration at 1 h
1,CCC(NC(=O)[C@H](CC(C)C)NC(=O)OCc1ccccc1)C(=O)C(=O)NCCCN1CCOCC1 (some centres undefined),1380 ng/g

# Molecular target: T1, Calpain-1 catalytic subunit (Sus scrofa) (UniProt P35750)
# T1 sequence (whole entry): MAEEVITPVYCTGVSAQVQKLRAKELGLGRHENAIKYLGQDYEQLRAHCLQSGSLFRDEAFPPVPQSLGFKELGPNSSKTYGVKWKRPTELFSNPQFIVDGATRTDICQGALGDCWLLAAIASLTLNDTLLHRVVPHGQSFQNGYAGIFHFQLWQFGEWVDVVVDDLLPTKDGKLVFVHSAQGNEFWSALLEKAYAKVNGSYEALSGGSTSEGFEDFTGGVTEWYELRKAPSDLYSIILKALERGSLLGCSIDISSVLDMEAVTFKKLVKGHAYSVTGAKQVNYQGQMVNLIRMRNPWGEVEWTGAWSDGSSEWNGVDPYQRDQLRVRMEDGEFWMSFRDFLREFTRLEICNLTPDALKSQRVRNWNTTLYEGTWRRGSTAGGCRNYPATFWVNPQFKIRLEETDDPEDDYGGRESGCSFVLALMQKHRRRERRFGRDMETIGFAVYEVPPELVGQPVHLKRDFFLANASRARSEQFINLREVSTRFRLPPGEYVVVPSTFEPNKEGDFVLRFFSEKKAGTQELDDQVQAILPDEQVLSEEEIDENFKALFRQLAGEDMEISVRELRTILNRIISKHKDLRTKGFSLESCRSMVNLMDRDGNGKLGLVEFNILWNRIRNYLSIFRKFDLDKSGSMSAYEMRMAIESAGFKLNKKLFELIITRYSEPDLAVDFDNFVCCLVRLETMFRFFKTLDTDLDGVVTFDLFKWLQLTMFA
# Test: Ratio of compound Ki to AK295 Ki for porcine erythrocyte calpain 1
# Settings: not given
row,Compound,Ratio
1,CCC(NC(=O)[C@H](CC(C)C)NC(=O)OCc1ccccc1)C(=O)C(=O)NCCCn1cnc2c(N)nc(OC)nc21 (some centres undefined),3
2,COc1nc(N)c2ncn(CCCNC(=O)C(=O)C(Cc3ccccc3)NC(=O)[C@H](CC(C)C)NC(=O)OCc3ccccc3)c2n1 (some centres undefined),3
3,CC(C)C[C@H](NC(=O)OCc1ccccc1)C(=O)NC(Cc1ccccc1)C(=O)C(=O)NCCCn1cnc2c(N)ncnc21 (some centres undefined),3

# Molecular target: Cathepsin B (Homo sapiens, UniProt P07858)
# Test: Inhibition of human liver cathepsin B
# Settings: not given
# Outline: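 Human liver cathepsin B was DTT-activated (final 0.4 µM) in 0.1 M NaHPO4 pH 6.0 with 1.25 mM EDTA, 0.01% Brij and <5% DMSO. Cbz-Arg-Arg-AMC was used at 0.5, 0.2 and 0.1 µM, with ≥5 inhibitor concentrations. AMC fluorescence was read at ex 360/em 465 nm. Ki was taken from Dixon plots of 1/v versus [I].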
row,Compound,Ki
1,CCC(NC(=O)[C@H](CC(C)C)NC(=O)OCc1ccccc1)C(=O)C(=O)NCCCn1cnc2c(N)nc(OC)nc21 (some centres undefined),0.88 µM
2,CCC(NC(=O)[C@H](CC(C)C)NC(=O)OCc1ccccc1)C(=O)C(=O)NCCCN1CCN(C)CC1 (some centres undefined),1.42 µM
3,COc1nc(N)c2ncn(CCCNC(=O)C(=O)C(Cc3ccccc3)NC(=O)[C@H](CC(C)C)NC(=O)OCc3ccccc3)c2n1 (some centres undefined),2.34 µM
4,CC(C)C[C@H](NC(=O)OCc1ccccc1)C(=O)NC(Cc1ccccc1)C(=O)C(=O)NCCCn1cnc2c(N)ncnc21 (some centres undefined),1.75 µM
5,CCC(NC(=O)[C@H](CC(C)C)NC(=O)OCc1ccccc1)C(=O)C(=O)NCCCN1CCOCC1 (some centres undefined),6.9 µM

# Test system: not listed separately
# Test: Drug level in C57BL/6 mouse kidney at 24 mg/kg, sc after 1 hr by HPLC analysis
# Assay type: ADME, organism-based
# Set-up: dose 24 mg/kg, route subcutaneous
# Settings: read-out: Drug uptake
# Outline: as §1
row,Compound,concentration at 1 h
1,CCC(NC(=O)[C@H](CC(C)C)NC(=O)OCc1ccccc1)C(=O)C(=O)NCCCN1CCOCC1 (some centres undefined),936 ng/g

# Test system: not listed separately
# Test: Drug level in C57BL/6 mouse heart at 24 mg/kg, iv after 1 hr by HPLC analysis
# Assay type: ADME, organism-based
# Set-up: dose 24 mg/kg, route intravenous
# Settings: read-out: Drug uptake
# Outline: as §1
row,Compound,concentration at 1 h
1,CCC(NC(=O)[C@H](CC(C)C)NC(=O)OCc1ccccc1)C(=O)C(=O)NCCCN1CCOCC1 (some centres undefined),561 ng/g

# Molecular target: T2, Calpain-1 catalytic subunit (Sus scrofa, UniProt P35750)
# T2 sequence (P35750 whole entry): T1 sequence (whole entry)
# Test: Inhibition of porcine erythrocyte calpain 1
# Settings: not given
row,Compound,Ki
1,CCC(NC(=O)[C@H](CC(C)C)NC(=O)OCc1ccccc1)C(=O)C(=O)NCCCn1cnc2c(N)nc(OC)nc21 (some centres undefined),0.023 µM
2,CCC(NC(=O)[C@H](CC(C)C)NC(=O)OCc1ccccc1)C(=O)C(=O)NCCCN1CCN(C)CC1 (some centres undefined),0.64 µM
3,COc1nc(N)c2ncn(CCCNC(=O)C(=O)C(Cc3ccccc3)NC(=O)[C@H](CC(C)C)NC(=O)OCc3ccccc3)c2n1 (some centres undefined),0.041 µM
4,CC(C)C[C@H](NC(=O)OCc1ccccc1)C(=O)NC(Cc1ccccc1)C(=O)C(=O)NCCCn1cnc2c(N)ncnc21 (some centres undefined),0.055 µM
5,CCC(NC(=O)[C@H](CC(C)C)NC(=O)OCc1ccccc1)C(=O)C(=O)NCCCN1CCOCC1 (some centres undefined),0.15 µM

# Test system: not listed separately
# Test: Drug level in C57BL/6 mouse kidney at 24 mg/kg, iv after 1 hr by HPLC analysis
# Assay type: ADME, organism-based
# Set-up: dose 24 mg/kg, route intravenous
# Settings: read-out: Drug uptake
# Outline: as §1
row,Compound,concentration at 1 h
1,CCC(NC(=O)[C@H](CC(C)C)NC(=O)OCc1ccccc1)C(=O)C(=O)NCCCN1CCOCC1 (some centres undefined),1820 ng/g

# Test system: not listed separately
# Test: Drug level in C57BL/6 mouse serum at 24 mg/kg, sc after 1 hr by HPLC analysis
# Assay type: ADME, organism-based
# Set-up: dose 24 mg/kg, route subcutaneous
# Settings: read-out: Drug uptake
# Outline: as §1
row,Compound,concentration at 1 h
1,CCC(NC(=O)[C@H](CC(C)C)NC(=O)OCc1ccccc1)C(=O)C(=O)NCCCN1CCOCC1 (some centres undefined),895 ng/g

# Test system: not listed separately
# Test: Drug level in C57BL/6 mouse peripheral nerve at 24 mg/kg, iv after 1 hr by HPLC analysis
# Assay type: ADME, organism-based
# Set-up: dose 24 mg/kg, route intravenous
# Settings: read-out: Drug uptake
# Outline: as §1
row,Compound,concentration at 1 h
1,CCC(NC(=O)[C@H](CC(C)C)NC(=O)OCc1ccccc1)C(=O)C(=O)NCCCN1CCOCC1 (some centres undefined),333 ng/g

# Molecular target: T3, Calpain-2 catalytic subunit (Sus scrofa, UniProt P43367)
# T3 sequence (P43367 whole entry): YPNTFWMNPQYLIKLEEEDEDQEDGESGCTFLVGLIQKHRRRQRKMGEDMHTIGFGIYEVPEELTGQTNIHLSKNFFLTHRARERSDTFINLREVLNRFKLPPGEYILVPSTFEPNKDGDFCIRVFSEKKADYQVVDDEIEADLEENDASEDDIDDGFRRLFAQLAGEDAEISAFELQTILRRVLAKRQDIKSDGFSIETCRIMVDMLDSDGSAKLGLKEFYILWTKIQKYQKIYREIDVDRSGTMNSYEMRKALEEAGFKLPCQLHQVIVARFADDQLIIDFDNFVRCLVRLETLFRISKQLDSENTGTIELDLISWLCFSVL
# Test: Inhibition of porcine kidney calpain 2
# Settings: not given
row,Compound,Ki
1,CCC(NC(=O)[C@H](CC(C)C)NC(=O)OCc1ccccc1)C(=O)C(=O)NCCCn1cnc2c(N)nc(OC)nc21 (some centres undefined),0.077 µM
2,CCC(NC(=O)[C@H](CC(C)C)NC(=O)OCc1ccccc1)C(=O)C(=O)NCCCN1CCN(C)CC1 (some centres undefined),0.286 µM
3,COc1nc(N)c2ncn(CCCNC(=O)C(=O)C(Cc3ccccc3)NC(=O)[C@H](CC(C)C)NC(=O)OCc3ccccc3)c2n1 (some centres undefined),0.209 µM
4,CC(C)C[C@H](NC(=O)OCc1ccccc1)C(=O)NC(Cc1ccccc1)C(=O)C(=O)NCCCn1cnc2c(N)ncnc21 (some centres undefined),0.068 µM
5,CCC(NC(=O)[C@H](CC(C)C)NC(=O)OCc1ccccc1)C(=O)C(=O)NCCCN1CCOCC1 (some centres undefined),0.041 µM
